# Values without a mark were called inactive. Calls of active or inactive are those of the source.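 Rule for the calls: active = normalized ATPase activity over 10% above control, with a t-test p below 0.05 against the vehicle group; inactive = the rest.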
# Test: calcium sensitizers of cardiac myofibril ATPase, mechanism study for cardiac RTF activator project, biochemical, absorbance, porcine cardiac myofibrils, powder samples (AID 602232)
# Details: phosphate absorbance 660 nm, at 10 µM, active compounds read high
# Summary of the method: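 repeats = five replicate wells per compound | medium = pH 7.0 pCa buffer at half-maximal calcium | schedule = 5 min compound preincubation, then 7 min ATPase reaction, 25 °C | doses = 10 µM single concentration | technique = Fiske-Subbarow colorimetry of released phosphate after TCA stop, 660 nm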
row,Compound,normalized ATPase activity
1,CCN1C(=O)/C(=C/C=C2/SCCN2C)SC1=S,1.07
2,CCCN1CCc2c(sc(NC(=S)NC(=O)c3ccccc3)c2C#N)C1,0.984
3,CCN(CC)c1ccc(/C=C2\SC(N)=NC2=O)cc1,0.992
4,CCN(CC)c1ccc(/C=c2\sc3nc4ccccc4n3c2=O)c(O)c1,0.988
5,CCN1C(=O)/C(=C/N2CCc3ccccc32)SC1=S,0.984
6,CC(C)COCC(CN(Cc1ccccc1)c1ccccc1)N1CCCC1 (stereo not given),1.05
7,Cc1cccn2c(=O)c(/C=C3\SC(=S)N(CC(C)C)C3=O)c(NCCCOC(C)C)nc12,1.11 (active)
8,Cc1ccc(/C=C2\Oc3c(ccc(O)c3CN3CCN(CCO)CC3)C2=O)cc1,0.928
9,COc1ccccc1NS(=O)(=O)c1cc([N+](=O)[O-])ccc1N/N=C/c1c(C)[nH]c2ccccc12,1.08
10,S=C(Nc1ccc(N2CCOCC2)cc1)Nc1ccc2nc(-c3ccco3)c(-c3ccco3)nc2c1,1.06
11,CN1CCN(CCCN2c3ccccc3Sc3ccc(C(F)(F)F)cc32)CC1,0.986
12,COc1ccc(-c2nc3ccc(C4=NNC(=O)CC4C)cc3[nH]2)cc1 (stereo not given),1.05
13,CCOC(=O)c1cc2n(c1N)-c1ccccc1C2=O,1.03
14,CCOC(=O)c1sc(N)c(C#N)c1COC(=O)CNC(=O)c1cc(OC)c(OC)c(OC)c1,1.11 (active)
15,COc1ccc(OC)c(/C=C2\N=C(c3ccccc3)OC2=O)c1,1.03
